Data reported in article PMC11959935 (Acta Pharmaceutica Sinica. B, 2025).

Assays:
[1] = tested on: epileptic focus; assay: Pilot clinical PET imaging in a patient with temporal lobe epilepsy; assay type: in vivo, human
[2] = tested on: GL261 glioma allograft; assay: PET imaging of orthotopic GL261 glioma allograft mouse models; assay type: in vivo
Method in brief: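 Mice under isoflurane (1.5%, 0.4 L/min) in a stereotactic frame received mouse GL261 glioma cells (suspension 1 × 10^5 cells/mL) through a drilled hole by Hamilton syringe; controls received PBS. After 10 days, tumours were confirmed by T2-weighted MRI and [18F]FET PET (11.1 MBq), then the radiotracer was given i.v. T/N ratio was lesion SUV over contralateral normal brain.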

CCOC(=O)c1ncn2c1CN(C)C(=O)c1cc([18F])ccc1-2 [[^18F]FMZ]
SUVmean in epileptic focus [1]: 0.54 ± 0.28

N[C@@H](Cc1ccc(OCC[18F])cc1)C(=O)O [[^18F]FET, ^18F-fluoro-ethyl-tyrosine]
T/N ratio [2]: 1.17 ± 0.02
